From ChEMBL document CHEMBL5316278, “Chemical Blockage of the Mitochondrial Rhomboid Protease PARL by Novel Ketoamide Inhibitors Reveals Its Role in PINK1/Parkin-Dependent Mitophagy” (J Med Chem, 2023)
Activity calls are given as the source filed them. The calls are words filed in the database; no cut-off is given here. *1 amine or outer side, *2 acyl side, *3 side chain or, on linkers, in order; H or OH if unused. Where a SMILES comes first, the peptide text is derived from it. [ ]: non-standard residue; d: D form. The star is where a group is joined. NH(4-phenylbutyl) = c1ccc(CCCCN*)cc1; X1 = C[C@H](N[*:1])C(=O)C(=O)[*:2]

Columns and labels:
[1] = target: T1, Presenilin-associated rhomboid-like protein, mitochondrial (Homo sapiens) (UniProt Q9H300); experiment: Inhibition of human PARL expressed in human T-REx-293 cells overexpressing PINK1 transfected with HA-Parkin-IRES-GFP assessed as increase in Parkin level in mitochondrial fraction at 5 uM incubated for 22 hrs by immunoblot analysis; assay type: mitochondria
T1 sequence (whole entry): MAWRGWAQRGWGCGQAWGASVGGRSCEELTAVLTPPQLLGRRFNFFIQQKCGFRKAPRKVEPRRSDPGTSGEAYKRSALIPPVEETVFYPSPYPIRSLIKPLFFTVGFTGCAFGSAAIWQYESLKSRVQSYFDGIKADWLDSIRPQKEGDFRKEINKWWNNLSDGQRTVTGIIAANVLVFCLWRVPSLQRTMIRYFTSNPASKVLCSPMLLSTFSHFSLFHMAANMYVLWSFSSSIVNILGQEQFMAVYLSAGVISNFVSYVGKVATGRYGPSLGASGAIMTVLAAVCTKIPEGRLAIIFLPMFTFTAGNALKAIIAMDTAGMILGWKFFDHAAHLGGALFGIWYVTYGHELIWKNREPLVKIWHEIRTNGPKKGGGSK
Method in brief: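 PINK1-induced HEK293 T-REx cells were transiently transfected with HA-Parkin-IRES-GFP (100 ng per 6-well, linear PEI). They were treated for 22 h, with DMSO, CCCP (10 μM, 3 h) and Antimycin A (30 μM, 3 h) as comparators. Cells were fractionated into cytosolic and mitochondrial fractions and immunoblotted (AIF, β-actin controls); n = 3, unpaired t-test.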

[2] = target: T1, Presenilin-associated rhomboid-like protein, mitochondrial (Homo sapiens); experiment: Inhibition of human PARL expressed in human T-REx-293 cells overexpressing PINK1 transfected with mito-mCherry and Parkin-mEGFP assessed as Parkin recruitment in mitochondria at 5 uM incubated for 3 hrs by fluorescence based microscopic analysis
Method in brief: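 PINK1-induced HEK293 T-REx cells on poly-L-lysine slides were co-transfected with mito-mCherry and Parkin-mEGFP using PEI. Nuclei were stained with Hoechst (1 μg/mL) before treatment, and cells were treated for 3 h alongside DMSO, CCCP and Antimycin A. Parkin colocalisation with mitochondria was judged by fluorescence microscopy and line-scan pixel intensity plots.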

HEK-293T = experiment: Disruption of mitochondrial membrane potential in human HEK293T cells at 5 uM incubated for 3 hrs by JC-1 staining method; assay type: functional, cell-based
[3] = target: T1, Presenilin-associated rhomboid-like protein, mitochondrial (Homo sapiens); experiment: Inhibition of human PARL expressed in human Flp-In-T-REx-293 cells overexpressing PINK1 assessed as stabilization of 62 kDa PINK1 by measuring its inner mitochondrial level at 5 uM incubated for 3 hrs followed by proteinase K treatment by immunoblot analysis; assay type: cell-based
Method in brief: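 PINK1 was induced in HEK293 T-REx cells by doxycycline and treated for 3 h, with DMSO and CCCP as comparators. Mitochondria were isolated at 4 °C in EGTA-free isolation buffer and exposed to proteinase K for 1 h, then PMSF (2.5 mM, 15 min). PINK1 forms were read by immunoblot, with AIF and VDAC as fractionation controls.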

[4] = target: T1, Presenilin-associated rhomboid-like protein, mitochondrial (Homo sapiens); experiment: Inhibition of human PARL expressed in human HEK293T cells assessed as stabilization of 62 kDa PINK1 at 5 uM incubated for 8 hrs by immunoblot analysis; assay type: cell-based
Method in brief: (§1)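 Parental HEK293T cells (endogenous PINK1) were treated for 8 h, with DMSO or CCCP as comparators. Mitochondrial membranes were enriched by hypotonic needle lysis, 100,000 × g pelleting and 100 mM Na2CO3 extraction through a sucrose cushion. PINK1 was then read by immunoblot, with VDAC as fractionation control; n = 3, means ± SEM.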

[5] = target: T1, Presenilin-associated rhomboid-like protein, mitochondrial (Homo sapiens); experiment: Inhibition of human PARL expressed in human Flp-In-T-REx-293 cells overexpressing PINK1 assessed as stabilization of 62 kDa PINK1 at 0.1 to 30 uM incubated for 8 hrs by immunoblot analysis; assay type: cell-based; details: dose 0.1-30 µM
Method in brief: (§2)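 HEK293 T-REx cells with inducible PINK1 were grown in DMEM with 10% FBS, GlutaMAX, pyruvate, hygromycin and blasticidin. PINK1 was induced with 0.3 μg/mL doxycycline for 24 h. Cells were treated for 8 h, with DMSO and CCCP (10 μM, 3 h) as comparators. Cleaved PINK1 forms were resolved by immunoblot of whole-cell samples.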

[6] = target: T1, Presenilin-associated rhomboid-like protein, mitochondrial (Homo sapiens); experiment: Inhibition of human PARL expressed in human Flp-In-T-REx-293 cells overexpressing PINK1 assessed as stabilization of 53 kDa PINK1 at outer mitochondrial membrane at 5 uM incubated for 6 hrs followed by proteinase K treatment by immunoblot analysis; assay type: cell-based
Method in brief: (§3)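 PINK1 was induced in HEK293 T-REx cells (doxycycline 0.3 μg/mL, 24 h), then treated for 6 h. Cells were lysed directly, or mitochondria were isolated by needle lysis and 10,000 × g centrifugation and digested with proteinase K for 30 min, then 2.5 mM PMSF for 15 min. Read-out was immunoblot, with AIF as fractionation control.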

[7] = target: T1, Presenilin-associated rhomboid-like protein, mitochondrial (Homo sapiens); experiment: Inhibition of human PARL expressed in human Flp-In-T-REx-293 cells overexpressing PINK1 with OMA1 knockdown assessed as stabilization of 53 kDa PINK1 at 10 uM incubated for 8 hrs by immunoblot analysis; assay type: cell-based
Method in brief: (§4)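 PINK1-inducible HEK293 T-REx cells were transfected with 20 nM siRNA using RNAiMAX and analysed five days later. PINK1 was induced with doxycycline. Cells were treated for 8 h with 10 μM or DMSO. Read-out was immunoblot, with β-actin as loading control.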

[8] = target: T1, Presenilin-associated rhomboid-like protein, mitochondrial (Homo sapiens); experiment: Inhibition of human PARL expressed in human Flp-In-T-REx-293 cells overexpressing PINK1 with OMA1 knockdown assessed as stabilization of 62 kDa PINK1 at 10 uM incubated for 8 hrs by immunoblot analysis; assay type: cell-based; method in brief: as §4
[9] = target: T1, Presenilin-associated rhomboid-like protein, mitochondrial (Homo sapiens); experiment: Inhibition of human PARL expressed in human Flp-In-T-REx-293 cells overexpressing PINK1 assessed as stabilization of 66 kDa PINK1 at 0.1 to 30 uM incubated for 8 hrs by immunoblot analysis; assay type: cell-based; details: dose 0.1-30 µM; method in brief: as §2
[10] = target: T1, Presenilin-associated rhomboid-like protein, mitochondrial (Homo sapiens); experiment: Inhibition of human PARL expressed in human HEK293T cells assessed as stabilization of 66 kDa PINK1 at 5 uM incubated for 8 hrs by immunoblot analysis; assay type: cell-based; method in brief: as §1
[11] = target: T1, Presenilin-associated rhomboid-like protein, mitochondrial (Homo sapiens); experiment: Inhibition of human PARL expressed in human Flp-In-T-REx-293 cells overexpressing PINK1 assessed as stabilization of 53 kDa PINK1 at 0.1 to 30 uM incubated for 8 hrs by immunoblot analysis; assay type: cell-based; details: dose 0.1-30 µM; method in brief: as §2
[12] = target: T1, Presenilin-associated rhomboid-like protein, mitochondrial (Homo sapiens); experiment: Inhibition of human PARL expressed in human Flp-In-T-REx-293 cells overexpressing PINK1 assessed as stabilization of 66 kDa PINK1 at outer mitochondrial membrane at 5 uM incubated for 6 hrs followed by proteinase K treatment by immunoblot analysis; assay type: cell-based; method in brief: as §3

| Compound | inhibition [1] | inhibition [2] | Activity (HEK-293T) | inhibition [3] | inhibition [4] | inhibition [5] | inhibition [6] | inhibition [7] | inhibition [8] | inhibition [9] | inhibition [10] | inhibition [11] | inhibition [12] |
| --- | --- | --- | --- | --- | --- | --- | --- | --- | --- | --- | --- | --- | --- |
| CCCCCC[C@H]1C(=O)O[C@H](C)[C@H](NC(=O)c2cccc(NC=O)c2O)C(=O)O[C@@H](C)[C@@H]1OC(=O)CC(C)C | Active | inactive |  |  |  |  |  |  |  |  |  |  |  |
| N#CC(C#N)=NNc1cccc(Cl)c1 | Active |  | Active | inactive |  |  |  |  |  |  |  |  |  |
| CC(=O)N[C@@H](C)C(=O)N[C@H](C(=O)N[C@@H](Cc1ccccc1)C(=O)N[C@@H](CC(C)C)C(=O)N[C@@H](C)C(=O)C(=O)NCCCCc1ccccc1)C(C)C (Ac-AVFL[X1]-{NH(4-phenylbutyl)}) | Active | Active | inactive | Active | Active | Dose-Dependent Effect | inactive | Active | Active | Dose-Dependent Effect | Active | Dose-Dependent Effect | inactive |
